High-throughput results (PubChem BioAssay)
Hits are enriched below; roughly 2.5% of the tested compounds scored in any of these assays.
ABCB1 block: ABCB1 efflux pump inhibitors, primary screen, cell-based, multiplex, flow cytometry, ABCG2 counter-screen; inhibition, % at 6.6 µM; ATP-dependent translocase ABCB1 (Homo sapiens), P08183; 190,000 tested, 0.067% active; CCRF-Adr cells, JC-1 efflux; in the data active = inhibition above about 40%;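 note: 0% = vehicle and 100% = reference inhibitor; higher value means more JC-1 retained so stronger ABCB1 efflux block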
MEKK2 WT-MEK5: modulators of MEK5 binding to wildtype MEKK2, primary screen, biochemical, multiplex bead flow cytometry, Alexa488-MEK5 | Mitogen-activated protein kinase kinase kinase 2 (Homo sapiens), Q9Y2U5 | Alexa488-MEK5 binding to MEKK2 WT; actives lie on both sides | binding response (% of control), % at 10 µM | 290,000 tested, 1.1% active; in the data active = binding response below about 67% or above about 130%
ABCG2 block: ABCG2 efflux pump inhibitors, primary screen, multiplex with ABCB1, IgMXP3 cells, flow cytometry | inhibition, % at 6.6 µM | 190,000 tested, 0.1% active | Broad substrate specificity ATP-binding cassette transporter ABCG2 (Homo sapiens), Q9UNQ0 | JC-1 efflux;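 active = inhibition above 80%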;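 note: 0% = DMSO and 100% = nicardipine control wells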
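test system = two drug-resistant human cell lines, ABCG2 and ABCB1 | amount = 3 million cells/mL final, two lines in 1:1 ratio | reagent = JC-1 transporter substrate | doses = one concentration, 6.6 µM final | incubation = 10 min at 25 °C | signal = flow cytometric JC-1 green MFI at 530 nm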
Efflux pump inh: inhibitors of Candida efflux pumps in yeast, primary screen, S. cerevisiae, Nile Red, multiplex; S. cerevisiae Candida pump triplex; inhibition, % at 10 µM; 330,000 tested, 0.44% active; AID 485275, 2010;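 active = plate passing quality check with inhibition over a set limit, or well fluorescence over plate mean plus 4 SD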;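 note: Nile Red retained in pooled yeast measured as flow cytometry median fluorescence; 0% = buffer negative control and 100% = Enniatin B positive control; higher means more Nile Red kept so more efflux inhibition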
MEKK2 mut-MEK5: MEK5 binding signal on mutant MEKK2 PB1, primary screen, biochemical, multiplex bead flow cytometry, Alexa488-MEK5; 290,000 tested, 0.35% active; AID 1530, 2009; percent response, % at 10 µM; Alexa488-MEK5 binding to MEKK2 mutant; in the data active = percent response above about 24%, passing the limit was not always enough
MEKK3 PB1 HTS: modulators of MEKK3-MEK5 PB1 binding, primary screen, biochemical, wildtype MEKK3, multiplex bead flow cytometry, Alexa488-MEK5; bead-based flow cytometry, Alexa488-MEK5 binding to MEKK3; actives lie on both sides; 0 = blocked by unlabeled MEK5, 100 = vehicle; binding response (% of control), % at 10 µM; 290,000 tested, 1.4% active;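 active = binding response more than 3 SD above or below the average of its plate-row segment, actives on both sides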;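 note: Alexa488 bead fluorescence after subtracting the streptavidin-only scavenger bead signal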
Target sequence (Q99759 whole entry, looked up): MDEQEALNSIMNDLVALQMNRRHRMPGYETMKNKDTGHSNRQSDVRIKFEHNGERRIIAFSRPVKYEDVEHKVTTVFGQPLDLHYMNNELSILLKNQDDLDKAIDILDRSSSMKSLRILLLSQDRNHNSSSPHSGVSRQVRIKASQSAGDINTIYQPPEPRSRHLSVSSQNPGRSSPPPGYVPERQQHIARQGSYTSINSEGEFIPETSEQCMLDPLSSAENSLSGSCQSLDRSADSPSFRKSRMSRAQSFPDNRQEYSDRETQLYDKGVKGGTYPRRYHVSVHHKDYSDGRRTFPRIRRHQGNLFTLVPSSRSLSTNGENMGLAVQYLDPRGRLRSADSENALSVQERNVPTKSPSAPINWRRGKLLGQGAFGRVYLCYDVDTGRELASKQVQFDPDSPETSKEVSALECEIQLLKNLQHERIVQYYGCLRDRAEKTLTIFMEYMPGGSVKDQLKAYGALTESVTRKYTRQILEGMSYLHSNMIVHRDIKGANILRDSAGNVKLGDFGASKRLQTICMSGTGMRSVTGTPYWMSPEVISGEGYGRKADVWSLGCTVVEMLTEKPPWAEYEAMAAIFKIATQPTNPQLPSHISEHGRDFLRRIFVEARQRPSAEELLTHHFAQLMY
MEKK2wt confirm: modulators of MEK5 binding to wildtype MEKK2, confirmation, biochemical, single concentration, multiplex bead flow cytometry. Alexa488-MEK5 binding to MEKK2 WT; actives lie on both sides. AID 1892, 2009. 5,900 tested, 2.4% active. shares compounds with MEKK3 PB1 HTS. binding response (% of control), % at 10 µM; in the data active = binding response below about 16% or above about 210%; inactive = in between
MEKK2mut confirm: mutant MEKK2 PB1-MEK5 binding signal retest – biochemical, single concentration, multiplex bead flow cytometry, confirmation. shares compounds with MEKK3 PB1 HTS. Alexa488-MEK5 binding to MEKK2 mutant. percent response, % at 10 µM. 5,900 tested, 2% active; in the data active = percent response mostly above about 71%, no sharp cut-off; inactive = mostly below about 38%;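 note: higher means compound restores mutant binding toward wildtype level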
MEKK3 confirm: MEKK3 wild-type PB1 binding to MEK5, inhibitors, confirmation, biochemical, bead multiplex flow cytometry, single concentration, wildtype | shares compounds with MEKK3 PB1 HTS | binding response (% of control), % at 10 µM | Alexa488-MEK5 binding to MEKK3; stronger effect = lower value | 5,900 tested, 1.8% active;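 active = binding response below 72% of control, or above a set upper limit, though filed actives all read lower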;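 note: 100% = DMSO only wells and 0% = binding blocked by excess unlabeled MEK5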
An asterisk follows results filed as active; [ ] = another dose, or the depositor's remark.

How did Cc1nc2cc(-c3ccc(Cl)cc3)nn2c(NCCN(C)C)c1C do in these assays?
ABCB1 block: 7; MEKK2 WT-MEK5: 148*; ABCG2 block: 15; Efflux pump inh: 0; MEKK2 mut-MEK5: 29; MEKK3 PB1 HTS: 113; MEKK2wt confirm: 132; MEKK2mut confirm: 18; MEKK3 confirm: 110

Results for CCOC(=O)c1cccc(-n2c(-c3ccc(OC)cc3)nc3nc4ccccc4nc32)c1 ?
ABCB1 block: 0; MEKK2 WT-MEK5: 94; ABCG2 block: -3; MEKK2 mut-MEK5: 0; MEKK3 PB1 HTS: 134*; MEKK2wt confirm: 90; MEKK2mut confirm: -4; MEKK3 confirm: 100

How did COc1cc2[nH]c(C(=O)N3CCN(c4ccc(F)cc4)CC3)cc2c(OC)c1OC do in these assays?
MEKK2 WT-MEK5: 99; Efflux pump inh: 0; MEKK2 mut-MEK5: 4; MEKK3 PB1 HTS: 101

Results for O=C(Nc1ccc(F)cc1)N(Cc1cccs1)Cc1cc2cc3c(cc2[nH]c1=O)OCO3 ?
ABCB1 block: 0; MEKK2 WT-MEK5: 97; ABCG2 block: -1; Efflux pump inh: 0; MEKK2 mut-MEK5: 0; MEKK3 PB1 HTS: 107

What do the screens show for `Cc1nn(CC(=O)c2ccc(Br)s2)c(C)c1[N+](=O)[O-]`?
MEKK2 WT-MEK5: 50; Efflux pump inh: 0; MEKK2 mut-MEK5: -11; MEKK3 PB1 HTS: 46*[inhibitor]; MEKK2wt confirm: 86; MEKK2mut confirm: -11; MEKK3 confirm: 89

How did CCc1ccc(C(=O)NNc2ccc(S(N)(=O)=O)cc2)cc1 do in these assays?
MEKK2 WT-MEK5: 186*; Efflux pump inh: 0; MEKK2 mut-MEK5: 36; MEKK3 PB1 HTS: 104; MEKK2wt confirm: 101; MEKK2mut confirm: -3; MEKK3 confirm: 101

Results for Cc1ccc(S(=O)(=O)NC2c3cccc4cccc(c34)C2Sc2nc(C)cc(C)n2)cc1 (centres undefined) ?
ABCB1 block: 3; MEKK2 WT-MEK5: 98; ABCG2 block: 7; Efflux pump inh: 0; MEKK2 mut-MEK5: -1; MEKK3 PB1 HTS: 103

How did COc1cc2c(cc1NC(=S)Nc1cccc(C)c1)oc1ccccc12 do in these assays?
ABCB1 block: 0; MEKK2 WT-MEK5: 101; ABCG2 block: 0; Efflux pump inh: 0; MEKK2 mut-MEK5: -2; MEKK3 PB1 HTS: 97

How did O=C(COc1ccc(F)cc1)c1c(O)cc(O)cc1O do in these assays?
MEKK2 WT-MEK5: 115; Efflux pump inh: 0; MEKK2 mut-MEK5: 24; MEKK3 PB1 HTS: 132*; MEKK2wt confirm: 104; MEKK2mut confirm: 2; MEKK3 confirm: 101

Results for COc1ccccc1NC(=O)c1ccc(NC(=O)COC(=O)CC(NC(=O)c2ccccc2Cl)c2ccccc2)cc1 (centres undefined) ?
ABCB1 block: 3; MEKK2 WT-MEK5: 103; ABCG2 block: 6; Efflux pump inh: 0; MEKK2 mut-MEK5: 0; MEKK3 PB1 HTS: 130*; MEKK2wt confirm: 93; MEKK2mut confirm: -8; MEKK3 confirm: 108

Results for Cc1ccc(NC(=O)C2(c3cccs3)CCOCC2)cc1C ?
ABCB1 block: 0; MEKK2 WT-MEK5: 96; ABCG2 block: 2; Efflux pump inh: 0; MEKK2 mut-MEK5: -1; MEKK3 PB1 HTS: 69*[inhibitor]; MEKK2wt confirm: 97; MEKK2mut confirm: -2; MEKK3 confirm: 98

Results for NS(=O)(=O)c1ccc(CNC(=O)c2ccc3ccccc3n2)cc1 ?
MEKK2 WT-MEK5: 103; Efflux pump inh: 0; MEKK2 mut-MEK5: 5; MEKK3 PB1 HTS: 105

What do the screens show for `Cc1ccc(C(C)C)c(OCCNCCc2ccccc2)c1`?
MEKK2 WT-MEK5: 160*; Efflux pump inh: 0; MEKK2 mut-MEK5: 9; MEKK3 PB1 HTS: 112; MEKK2wt confirm: 98; MEKK2mut confirm: -4; MEKK3 confirm: 99

What do the screens show for `CCOC(=O)C1CCCN(S(=O)(=O)c2cccs2)C1` (centres undefined)?
ABCB1 block: 1; MEKK2 WT-MEK5: 114; ABCG2 block: 4; Efflux pump inh: -2; MEKK2 mut-MEK5: 7; MEKK3 PB1 HTS: 122*; MEKK2wt confirm: 97; MEKK2mut confirm: -7; MEKK3 confirm: 97

Results for COc1cc(CNCCCN2CCOCC2)cc(Cl)c1OCC(=O)NC(C)(C)C ?
MEKK2 WT-MEK5: 104; Efflux pump inh: 0; MEKK2 mut-MEK5: 4; MEKK3 PB1 HTS: 102

What do the screens show for `COc1cc(OC)cc(C(=O)n2cnnc2N)c1`?
ABCB1 block: 0; MEKK2 WT-MEK5: 103; ABCG2 block: 3; Efflux pump inh: 0; MEKK2 mut-MEK5: 7; MEKK3 PB1 HTS: 102

How did c1cncc(Nc2nc(-c3ccncc3)cs2)c1 do in these assays?
ABCB1 block: 0; MEKK2 WT-MEK5: 101; ABCG2 block: 11; Efflux pump inh: 0; MEKK2 mut-MEK5: 8; MEKK3 PB1 HTS: 96

Results for CN(C)S(=O)(=O)c1cc(NC(=O)Cn2ccsc2=N)ccc1Cl ?
ABCB1 block: 0; MEKK2 WT-MEK5: 102; ABCG2 block: 0; Efflux pump inh: 0; MEKK2 mut-MEK5: 3; MEKK3 PB1 HTS: 104

How did O=C(Cc1ccc(-n2c(=O)[nH]c3ccsc3c2=O)cc1)NCc1cccnc1 do in these assays?
ABCB1 block: 0; MEKK2 WT-MEK5: 109; ABCG2 block: -11; Efflux pump inh: 1; MEKK2 mut-MEK5: 1; MEKK3 PB1 HTS: 139*; MEKK2wt confirm: 103; MEKK2mut confirm: 0; MEKK3 confirm: 101

Results for CCOC(=O)CC1Sc2ccccc2NC1=S (centres undefined) ?
MEKK2 WT-MEK5: 89; Efflux pump inh: 0; MEKK2 mut-MEK5: -15; MEKK3 PB1 HTS: 97
